# From PubChem BioAssay
# Shown are actives, neighbours in structure and some others; about 2.3% of the full set was active somewhere.
# Glyco luc inh = blocks N-linked glycosylation in D54 reporter cells; D54 ERlucT glycosylation luciferase reporter, 24 h; percent of 100 nM tunicamycin response; reporter increase, % at 12.5 µM; hit rate 0.23% among 360,000;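 active means mean luciferase reporter signal, scaled so untreated is 0 and the glycosylation-blocking control 100, at or above a set limit in every replicate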;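 further: luciferase carries N-glycosylation sites so blocking glycosylation raises the light; 0% = median of neutral control wells and 100% = median of 100 nM tunicamycin wells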
# Rtt109 HAT inh = inhibitors of Candida albicans Rtt109/Vps75 histone acetyltransferase; Q5AAJ8; purified Rtt109/Vps75, ThioGlo CoA-SH fluorescence, 4 h; inhibition, % at 34.9 µM; hit rate 0.16% among 330,000;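 active means inhibition of at least 50% in every replicate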
# Target sequence (Q5AAJ8 whole entry, looked up): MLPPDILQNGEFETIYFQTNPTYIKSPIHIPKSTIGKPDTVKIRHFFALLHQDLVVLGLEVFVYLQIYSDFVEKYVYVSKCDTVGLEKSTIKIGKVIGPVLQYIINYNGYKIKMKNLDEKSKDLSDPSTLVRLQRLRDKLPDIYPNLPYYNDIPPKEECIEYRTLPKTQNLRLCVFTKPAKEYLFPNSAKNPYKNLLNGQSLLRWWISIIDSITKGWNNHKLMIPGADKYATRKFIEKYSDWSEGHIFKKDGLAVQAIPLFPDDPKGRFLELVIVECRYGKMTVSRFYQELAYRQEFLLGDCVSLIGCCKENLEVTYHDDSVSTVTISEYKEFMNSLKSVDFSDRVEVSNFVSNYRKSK
# PfHsp90 yeast 2 = inhibits growth of yeast expressing Plasmodium falciparum Hsp90. S. cerevisiae expressing PfHsp90, BacTiter-Glo ATP, 48 h; yeast lacking PDR1 and PDR3 efflux regulators. inhibition, % at 9.4 µM. hit rate 0.32% among 310,000;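 active means every replicate shows inhibition above about 80%, whatever the replicate mean, limit read from the data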;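 further: 0% = DMSO neutral controls and 100% = 20 µM radicicol positive controls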
# Env fusion inh = blocks HIV Env-driven cell-cell fusion. hit rate 1.1% among 360,000. HeLa-JRFL Env/CEM21 cell fusion, luciferase. inhibition, % at 12.3 µM;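 active means mean replicate inhibition score of at least 50 and every replicate individually at or above 50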;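 further: 0% = plate neutral controls and 100% = maraviroc near 300 nM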
# Arrestin-AP2 inh = human beta-arrestin and AP2 interaction inhibition. FITC-arrestin peptide / GST-AP2 beads, flow cytometry; AP2 beta2 appendage carries R879A mutation. hit rate 0.31% among 340,000. inhibition, % at 10 µM. AID 504490;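 active means inhibition above a set limit, near 3 SD of compounds lacking own fluorescence, cut at about 54% in these data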;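 further: plate controls were DMSO wells for no effect and 5 µM unlabelled arrestin peptide for full effect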
#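 Material – AP2 appendage R879A on GSH beads · Buffer or medium – PBS with 0.05% Tween 20 and 0.1% BSA · Probe or stimulus – fluorescein-tagged arrestin peptide at 50 nM final · Incubation – compound with beads 12 min RT, then probe 1 h RT · Detection – high-throughput flow cytometry of beads, ex 488, em 535 nm · Evaluation – percent response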
# PAX8 inh HTS = inhibitors of PAX8 transcriptional activity in RMG-I cells; RMG-I TPO-luciferase reporter, SteadyGlo, 24 h; inhibition, % at 12.6 µM; hit rate 1.2% among 360,000; AID 652154;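 active means mean replicate inhibition at least 60% with every replicate also reaching 60%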;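 further: luciferase light reporting Pax8 driven TPO promoter activity; plate controls were median of neutral control wells for no effect and mitoxantrone controls for full effect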
# * hit, by the source's call; x = no result given; ! = not confirmed by another sample; [ ] = another dose, or the depositor's remark.
SMILES,Glyco luc inh,Rtt109 HAT inh,PfHsp90 yeast 2,Env fusion inh,Arrestin-AP2 inh,PAX8 inh HTS
CC(C)C#Cc1ccc([C@@H]2[C@H]3CN(C(=O)Nc4ccccc4)CCCCN3[C@H]2CO)cc1,x,x,x,x,x,58
C[C@@H]1CCCCO[C@@H](CN(C)Cc2ccc(Cl)c(Cl)c2)[C@@H](C)CN([C@@H](C)CO)C(=O)c2cc(NC(=O)Nc3ccc(F)cc3)ccc2O1,x,x,x,2[16.7 µM],x,57
CCC1=NN2C(=N)/C(=C\c3cccn3-c3ccc(C)cc3C)C(=O)N=C2S1,2,5,94*,23,-1,-7
O=C(CCC(=O)c1ccccc1)NCCc1c[nH]c2ccccc12,1,0,10,x,4,122*
C[C@H]1CN([C@@H](C)CO)S(=O)(=O)c2ccc(C#CC3(O)CCCC3)cc2O[C@@H]1CN(C)C(=O)Nc1ccccc1,x,x,x,-14[16.7 µM],x,x
O=C(CNC(=O)N1CC(=O)Nc2ccccc21)NCCCc1ccccc1,27*,x,x,-20,x,-13
O=C(Nc1ccccc1F)N1CCCCN2[C@@H](CO)[C@@H](c3ccc(/C=C/c4ccccc4)cc3)[C@@H]2C1,x,x,x,x,x,76*
Cc1cccc(NC(=O)CCN2C(=O)c3ccccc3C2=O)c1,0,59*,-2,3,-1,7
O=C1/C(=C/c2cccc([N+](=O)[O-])c2)CCc2ccccc21,12,-5,-21,-15,-8,-21
COc1ccc(CN(C)C[C@H]2Oc3ccc(NS(=O)(=O)c4ccc(OC)cc4)cc3C(=O)N([C@H](C)CO)C[C@H]2C)cc1,x,x,x,5[16.7 µM],x,x
CC(C)(C)n1ncc2c(=O)n(Cc3cccc(Cn4cnc5c(cnn5C(C)(C)C)c4=O)c3F)cnc21,-6,26,-31,92*,-3,79*
CCN(C[C@H]1N[C@@](CC)(C(=O)OC)[C@H]2C(=O)N(Cc3ccccc3)C(=O)[C@@H]12)S(=O)(=O)c1ccc(-c2ccccc2)cc1,-4,-3,6,33,3,2
Cc1cc(C)c2c(N=NN3CCOCC3)[nH]nc2n1,-4,-6,102*,23,-8,2
CN(C)C(=O)C[C@H]1C=C[C@@H](NC(=O)Nc2cccc(F)c2)[C@@H](CO)O1,x,x,x,-15[16.7 µM],x,-13
C[C@H](CO)N1C[C@H](C)[C@H](CN(C)CC2CCOCC2)Oc2ncc(C#C[C@@H](C)O)cc2C1=O,x,x,x,3[16.7 µM],x,12
C[C@@H]1CN([C@@H](C)CO)C(=O)CCCn2cc(nn2)CO[C@H]1CN(C)S(=O)(=O)c1ccc(F)cc1,x,x,x,8[16.7 µM],x,x
CC(=NCCN1CCN(C(C)=C2C(=O)c3ccccc3C2=O)CC1)C1=C(O)CC(C)(C)CC1=O,1,3,2,x,-8,101*
C[C@@H]1CN([C@@H](C)CO)S(=O)(=O)c2ccc(-c3ccc(F)cc3)cc2O[C@H]1CN(C)C(=O)C1CCCCC1,x,x,x,67*[16.7 µM],x,x
C[C@@H]1CCCCO[C@H](CN(C)Cc2ccncc2)[C@H](C)CN([C@@H](C)CO)C(=O)c2cc(NC(=O)Nc3ccc(C(F)(F)F)cc3)ccc2O1,x,x,x,-6[16.7 µM],x,92*
Nc1ccc(S(=O)(=O)Nc2cnc3ccccc3n2)cc1,-1,3,-9,9,-6,-15
C[C@@H]1CCCCO[C@@H](CN(C)C(=O)Nc2ccccc2)[C@H](C)CN([C@H](C)CO)C(=O)c2cc(NC(=O)CCC(F)(F)F)ccc2O1,x,x,x,66*[16.7 µM],x,15
OC[C@H]1[C@@H](c2ccc(C#Cc3cccnc3)cc2)[C@H]2CN(Cc3ccccc3F)CCCCN21,x,x,x,x,x,-2
O=c1cc(-c2ccc(C3CCCCC3)cc2)[nH][nH]1,-2,1,94*,-20,14,-32
Oc1c(C(Nc2nc3ccccc3s2)c2ccco2)ccc2cccnc12 (stereo not drawn),-14,0,131*,-70,26,x
CC=Cc1ccc2n(c1=O)C[C@@H]1[C@@H](CO)[C@H](C(=O)NCCc3cn(C)cn3)[C@H]2N1C(=O)C1CCCC1 (mixture of isomers),x,x,x,x,x,-8
O=C(N/N=C/c1ccccc1Cl)c1n[nH]c2c1CCCC2,-18,-5,-10,1,-3,77*
COC(=O)C1=C(C(=O)OC)[C@]2([C@@H]3CC=CCN[C@@H](Cc4ccccc4)C(=O)N3Cc3ccccc3)C=C[C@H]1O2,-9,-2,25,73*,-1,12
C[C@@H]1CN([C@@H](C)CO)S(=O)(=O)c2ccc(-c3cccnc3)cc2O[C@H]1CN(C)C(=O)NC1CCCCC1,x,x,x,-33[16.7 µM],x,7
